Data from ChEMBL document CHEMBL4680106, “Rational Design of Dimeric Lysine N-Alkylamides as Potent and Broad-Spectrum Antibacterial Agents” (J Med Chem, 2018).
≈ marks a conversion by molar mass, not a printed value. Calls of active or inactive are those of the source. The rule behind the calls is not given here.

Legend:
[1] = test system: Staphylococcus epidermidis; test: Antimicrobial activity against methicillin-resistant Staphylococcus epidermidis RP62A assessed as inhibition of bacterial growth by broth microdilution method; assay type: functional
How it was run: (§1)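 Broth microdilution following a previously reported procedure. MIC was taken as the lowest concentration with no turbidity, meaning complete growth inhibition over the incubation period.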

Staphylococcus aureus [2] = test: Antimicrobial activity against methicillin-resistant Staphylococcus aureus ATCC 33591 assessed as inhibition of bacterial growth by broth microdilution method; assay type: functional; how it was run: as §1
Enterococcus faecalis = test: Antimicrobial activity against vancomycin-resistant Enterococcus faecalis assessed as inhibition of bacterial growth by broth microdilution method; assay type: functional; how it was run: as §1
Escherichia coli [3] = test: Antimicrobial activity against Escherichia coli ATCC 25922 assessed as inhibition of bacterial growth by broth microdilution method; assay type: functional
Pseudomonas aeruginosa = test: Antimicrobial activity against Pseudomonas aeruginosa ATCC 27853 assessed as inhibition of bacterial growth by broth microdilution method; assay type: functional
[4] = Induction of hemolysis in human RBC incubated for 1 hr; assay type: cell-based, Erythrocyte; settings: human red blood cells (erythrocytes)
How it was run: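 Human RBCs pelleted at 3000 rpm for 10 min and made 5% v/v in 1x PBS, mixed 1:1 with compound at several concentrations, 37 °C for 1 h. Spun at 3500 rpm for 10 min; diluted supernatant read at 540 nm. Hemolysis % referenced to 2% Triton X-100 (100%) and PBS (0%). Three repeats, duplicates each.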

Staphylococcus aureus [5] = test: Bactericidal activity against methicillin-resistant Staphylococcus aureus ATCC 33591 assessed as bacterial killing by measuring reduction in bacterial colony count at 64 times MIC incubated for 2 hrs by time-kill kinetics method; assay type: functional, organism-based
How it was run: (§2)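 MRSA were grown in tryptic soy broth to 10^6 CFU/mL and exposed to compound at multiples of MIC, sampled for up to 2 h. Aliquots were diluted 10^2–10^4-fold and plated on TSB agar, incubated 24 h at 37 °C, and colonies counted. Run three times.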

Staphylococcus aureus [6] = test: Antimicrobial activity against methicillin-resistant Staphylococcus aureus ATCC 33591 grown under presence of test compound at 1/2 MIC assessed as inhibition of bacterial growth measured after 14 passages by broth microdilution method relative to wild type; assay type: functional
How it was run: (§3)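 Initial MIC by the standard broth microdilution procedure. Bacteria from the 1/2 MIC wells were made into a suspension of about 10^6 CFU/mL, incubated with compound at 37 °C for 24 h, and the MIC was measured again. This was repeated daily for 14 passages.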

Staphylococcus aureus [7] = test: Bactericidal activity against methicillin-resistant Staphylococcus aureus ATCC 33591 assessed as bacterial killing at 6.25 to 12.5 ug/ml incubated for 2 hrs by time-kill kinetics method; assay type: functional, organism-based; settings: dose 6.25-12.5 µg/ml; how it was run: as §2
Cell membrane [8] = test: Induction of cell membrane disruption in Escherichia coli ATCC 25922 at 2 times MIC incubated for 2 hrs by DAPI and PI staining based optical microscopy
How it was run: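 Cells grown to ~2 × 10^6 cells, exposed 2 h, pelleted at 3000g for 15 min and PBS-washed. Stained with PI (5 µg/mL) then DAPI (10 µg/mL in water), each 15 min in the dark at 0 °C, then PBS-washed. Untreated controls handled identically. Imaged by 100x oil-immersion light microscopy; three repeats, duplicates each.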

Cell membrane [9] = test: Induction of cell membrane disruption in methicillin-resistant Staphylococcus aureus ATCC 33591 at 2 times MIC incubated for 2 hrs by DAPI and PI staining based optical microscopy
How it was run: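 Bacteria at about 2 × 10^6 cells were treated at 2 × MIC for 2 h, then centrifuged and washed in PBS. They were stained with PI (5 µg/mL) and then DAPI (10 µg/mL), each for 15 min in the dark at 0 °C. Imaged by oil-immersion light microscopy at 100×. Untreated controls were processed identically. Three runs in duplicate.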

Cell membrane [10] = test: Induction of membrane depolarization in methicillin-resistant Staphylococcus aureus ATCC 33591 assessed as induction of membrane potential loss at 5 ug/ml incubated for 30 mins by DiSC3(5) dye based bacterial membrane depolarization assay; settings: dose 5.0 µg/ml
How it was run: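 Mid-log MRSA were washed and resuspended at 10^8 CFU/mL in a 1:1:1 mix of 5 mM glucose, 5 mM HEPES and 100 mM KCl, with 2 µM DiSC3(5). Fluorescence (ex 622/em 670 nm) was read at room temperature until it reached its minimum after about 20 min. Compound was then added and the fluorescence rise recorded. Untreated negative control. Three runs in duplicate.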

Escherichia coli [11] = test: Inhibition of biofilm formation in Escherichia coli ATCC 25922 at 1.5 ug/ml incubated overnight by crystal violet staining based method; assay type: functional
How it was run: (§4)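 Overnight-grown (12 h) bacteria diluted 1:100 into 10% MHII broth and incubated with compound overnight at 37 °C. OD600 recorded, then biomass by crystal violet, expressed as CV OD/growth OD and normalized to untreated control. Triplicate, mean ± STDEV.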

Escherichia coli [12] = test: Inhibition of biofilm formation in Escherichia coli ATCC 25922 at 3 ug/ml incubated overnight by crystal violet staining based method; assay type: functional; how it was run: as §4
Escherichia coli [13] = test: Antimicrobial activity against Escherichia coli ATCC 25922 grown under presence of test compound at 1/2 MIC assessed as inhibition of bacterial growth measured after 14 passages by broth microdilution method relative to wild type; assay type: functional, organism-based; how it was run: as §3
Cell membrane [14] = test: Induction of cell membrane integrity loss in methicillin-resistant Staphylococcus aureus ATCC 33591 at 5 ug/ml incubated for 2 hrs by TEM analysis; settings: dose 5.0 µg/ml
Staphylococcus aureus [15] = test: Bactericidal activity against methicillin-resistant Staphylococcus aureus ATCC 33591 assessed as bacterial killing by measuring reduction in bacterial colony count at 16 to 32 x MIC measured within 10 mins by time-kill kinetics method; settings: dose 16-32 x MIC; time min <=10

Row | Compound | MIC [1] | MIC (Staphylococcus aureus [2]) | MIC (Enterococcus faecalis) | MIC (Escherichia coli [3]) | MIC (Pseudomonas aeruginosa) | HC50 at 1 h [4] | other results
1 | CCCCCCCCCCCCCNC(=O)[C@H](CCCCN)NC(=O)c1ccc(C(=O)N[C@@H](CCCCN)C(=O)NCCCCCCCCCCCCC)cc1 | 6 µg/mL (≈ 7.64 µM) | 6 µg/mL (≈ 7.64 µM) | inactive | inactive | inactive | – | –
2 | CCCCCCCCCCNC(=O)[C@H](CCCCN)NC(=O)c1ccc(C(=O)N[C@@H](CCCCN)C(=O)NCCCCCCCCCC)cc1 | 6 µg/mL (≈ 8.56 µM) | 1.5 µg/mL (≈ 2.14 µM) | 3 µg/mL (≈ 4.28 µM) | 3 µg/mL (≈ 4.28 µM) | inactive | 250 µg/mL | –
3 | CCn1cc(C(=O)O)c(=O)c2cc(F)c(N3CCNCC3)cc21 [NORFLOXACIN] | – | – | – | – | – | – | Activity (Staphylococcus aureus [5]): inactive; Ratio (Staphylococcus aureus [6]): >80
4 | NCCCC[C@H](NC(=O)c1ccc(C(=O)N[C@@H](CCCCN)C(=O)NCc2ccc(-c3ccccc3)cc2)cc1)C(=O)NCc1ccc(-c2ccccc2)cc1 | 6 µg/mL (≈ 7.97 µM) | 3 µg/mL (≈ 3.98 µM) | inactive | 3 µg/mL (≈ 3.98 µM) | 12 µg/mL (≈ 15.9 µM) | > 250 µg/mL | –
5 | CCCCCCCCCCCCCCNC(=O)[C@H](CCCCN)NC(=O)c1ccc(C(=O)N[C@@H](CCCCN)C(=O)NCCCCCCCCCCCCCC)cc1 | inactive | inactive | inactive | inactive | inactive | – | –
6 | CCCCCCCNC(=O)[C@H](CCCCN)NC(=O)c1ccc(C(=O)N[C@@H](CCCCN)C(=O)NCCCCCCC)cc1 | inactive | inactive | inactive | 6 µg/mL (≈ 9.73 µM) | inactive | – | –
7 | CCCCCCCCCNC(=O)[C@H](CCCCN)NC(=O)c1ccc(C(=O)N[C@@H](CCCCN)C(=O)NCCCCCCCCC)cc1 | 1.5 µg/mL (≈ 2.23 µM) | 0.75 µg/mL (≈ 1.11 µM) | 3 µg/mL (≈ 4.46 µM) | 0.75 µg/mL (≈ 1.11 µM) | 3 µg/mL (≈ 4.46 µM) | 180 µg/mL | Activity (Staphylococcus aureus [7]): inactive; Activity (Cell membrane [8]): Active; Activity (Cell membrane [9]): Active; Activity (Cell membrane [10]): Active; inhibition at 1.5 µg/mL (Escherichia coli [11]): 50%; inhibition at 3 µg/mL (Escherichia coli [12]): 70%; Activity (Escherichia coli [13]): Active; Activity (Staphylococcus aureus [6]): Active; Activity (Cell membrane [14]): Active; Activity (Staphylococcus aureus [15]): 3.74 log10CFU/ml
8 | CCCCCCNC(=O)[C@H](CCCCN)NC(=O)c1ccc(C(=O)N[C@@H](CCCCN)C(=O)NCCCCCC)cc1 | inactive | inactive | inactive | inactive | inactive | – | –
9 | CCCCCCCCNC(=O)[C@H](CCCCN)NC(=O)c1ccc(C(=O)N[C@@H](CCCCN)C(=O)NCCCCCCCC)cc1 | 3 µg/mL (≈ 4.65 µM) | 1.5 µg/mL (≈ 2.33 µM) | inactive | 0.75 µg/mL (≈ 1.16 µM) | 3 µg/mL (≈ 4.65 µM) | > 250 µg/mL | –
10 | CCCCCCCCCCCCNC(=O)[C@H](CCCCN)NC(=O)c1ccc(C(=O)N[C@@H](CCCCN)C(=O)NCCCCCCCCCCCC)cc1 | 6 µg/mL (≈ 7.92 µM) | 3 µg/mL (≈ 3.96 µM) | inactive | 3 µg/mL (≈ 3.96 µM) | 12 µg/mL (≈ 15.8 µM) | > 250 µg/mL | –
